Activity calls are given as the source filed them.
Columns and labels:
[1] = test system: FaDu; test: Growth inhibition of human FADU cells at 30 uM after 96 hrs by SRB assay; type: functional, cell-based
In short: (§1)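 Same SRB set-up: RPMI 1640 with 10% FBS at 37 °C, 5% CO2, and a 96 h exposure starting 24 h after seeding (DMSO or DMF ≤0.5% final). Percent viable cells relative to untreated controls is read at 30 µM, the top concentration of the 0–30 µM dilution series. Cells were fixed with TCA, stained with SRB and read at 570 nm; ≥3 independent experiments.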

[2] = test system: A2780; test: Growth inhibition of human A2780 cells at 30 uM after 96 hrs by SRB assay; type: functional, cell-based; in short: as §1
[3] = test system: A-431; test: Growth inhibition of human A431 cells at 30 uM after 96 hrs by SRB assay; type: functional, cell-based; in short: as §1
[4] = test system: 518A2; test: Growth inhibition of human 518A2 cells at 30 uM after 96 hrs by SRB assay; type: functional, cell-based; in short: as §1
[5] = organism: Homo sapiens; test: Growth inhibition of human Liposarcoma cells at 30 uM after 96 hrs by SRB assay; type: functional; in short: as §1
[6] = test system: A253; test: Growth inhibition of human A253 cells at 30 uM after 96 hrs by SRB assay; type: functional, cell-based; in short: as §1
[7] = test system: HCT-8; test: Growth inhibition of human HCT8 cells at 30 uM after 96 hrs by SRB assay; type: functional, cell-based; in short: as §1
[8] = test system: DLD-1; test: Growth inhibition of human DLD1 cells at 30 uM after 96 hrs by SRB assay; type: functional, cell-based; in short: as §1
[9] = test system: A549; test: Growth inhibition of human A549 cells at 30 uM after 96 hrs by SRB assay; type: functional, cell-based; in short: as §1
[10] = test system: SW480; test: Growth inhibition of human SW480 cells at 30 uM after 96 hrs by SRB assay; type: functional, cell-based; in short: as §1
[11] = test system: HCT-116; test: Growth inhibition of human HCT116 cells at 30 uM after 96 hrs by SRB assay; type: functional, cell-based; in short: as §1
[12] = test system: SW-1736; test: Growth inhibition of human SW1736 cells at 30 uM after 96 hrs by SRB assay; type: functional, cell-based; in short: as §1
[13] = test system: HT-29; test: Growth inhibition of human HT-29 cells at 30 uM after 96 hrs by SRB assay; type: functional, cell-based; in short: as §1
[14] = test system: 8505C; test: Growth inhibition of human 8505C cells at 30 uM after 96 hrs by SRB assay; type: functional, cell-based; in short: as §1

Measured: growth inhibition (GI)

C=C(C)[C@@H]1CC[C@]2([C@@H]3O[C@@H]3C#N)CC[C@]3(C)[C@H](CC[C@@H]4[C@@]5(C)CC[C@H](OC(C)=O)C(C)(C)[C@@H]5CC[C@]43C)[C@@H]12
inactive: all assays above

C=C(C)[C@@H]1CC[C@]2(/C=C/C(=O)OCC)CC[C@]3(C)[C@H](CC[C@@H]4[C@@]5(C)CC[C@H](OC)C(C)(C)[C@@H]5CC[C@]43C)[C@@H]12
inactive: all assays above
